Neddyl block: blocks human cullin neddylation; calls only at 25 µM; TR-FRET cullin neddylation, biochemical; 360,000 compounds, 0.58% hits; P61081+Q13564; in the data active means inhibition above about 36%
DDE Tn7 FP inh: inhibitors of Tn7 peptide binding to human fibrin DD(E); P02675; FP displacement of FITC-Tn7 peptide from fibrin DD(E); 0% = median of compound wells per plate; inhibition, % at 8.3 µM; 370,000 compounds, 0.13% hits; AID 720508;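 active means inhibition above the mean of compounds falling within the control limits plus 3 SD of them, cut at about 14% in these data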;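 further: 0% = plate median of compound wells and 100% = 10 µM Aha-Tn7 peptide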
Target sequence (P02675 whole entry, looked up): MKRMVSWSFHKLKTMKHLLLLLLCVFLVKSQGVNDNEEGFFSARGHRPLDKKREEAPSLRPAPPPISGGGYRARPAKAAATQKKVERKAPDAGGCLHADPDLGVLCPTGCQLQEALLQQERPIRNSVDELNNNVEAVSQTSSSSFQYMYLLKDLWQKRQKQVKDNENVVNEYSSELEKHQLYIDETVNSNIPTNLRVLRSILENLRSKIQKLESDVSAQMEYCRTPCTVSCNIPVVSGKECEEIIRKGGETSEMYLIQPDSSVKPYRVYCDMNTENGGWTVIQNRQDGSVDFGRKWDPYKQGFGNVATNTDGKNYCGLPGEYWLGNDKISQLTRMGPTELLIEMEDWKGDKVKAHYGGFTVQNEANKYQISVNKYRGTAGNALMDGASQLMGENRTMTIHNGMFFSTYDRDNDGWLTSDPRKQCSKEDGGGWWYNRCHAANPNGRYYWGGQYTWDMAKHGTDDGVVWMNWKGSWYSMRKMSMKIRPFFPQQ
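assay system = human clot-derived fibrin DD(E) complex | quantity = Fibrin-DD(E) at 2 µM final | timing = 10 min preincubation, 3 h with tracer, room temperature | signal = fluorescence polarization | measure = percent inhibition | benchmarks = high control wells with 10 µM unlabelled Aha-Tn7 peptide (full inhibition) | replicates = singlicate testing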
SKN-1 inh: blocks SKN-1 activity in C. elegans; C. elegans VP596 Pgst-4::GFP/RFP ratio, acrylamide-induced, 24 h; inhibition, % at 21.8 µM; AID 624304; 360,000 compounds, 0.49% hits;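 active means interference check ratio from 0.5 to 1.5 plus GFP to RFP signal ratio inhibition reaching or exceeding a fixed threshold, cut at about 30% in these data, passing the limit was not always enough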
KLK7 zymogen act: activators of human kallikrein-7 zymogen; purified proKLK7, EDANS-DABCYL substrate fluorescence; 100% is mature enzyme control, 0% vehicle; P49862; AID 652039; 370,000 compounds, 0.9% hits; activation, % at 7 µM;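 active means activation above the mean of all tested compounds plus 3 SD, computed per campaign excluding outliers beyond control limits, cut at about 13% in these data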
Tn6 DDE FP: inhibitors of Tn6 peptide binding to human fibrin DD(E). inhibition, % at 8.3 µM. Fibrin DD(E) TRITC-Tn6 fluorescence polarization displacement. AID 720509. 370,000 compounds, 0.21% hits;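 active means inhibition above a per-campaign cutoff: mean of compounds within control limits plus 3 SD, cut at about 15% in these data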;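 further: 0% = median of all compound wells on the plate and 100% = blocking peptide control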
MT1-MMP act inh: blocks activation of human MT1-MMP; GFP/RFP ratio change, % at 20 µM; HT1080 RFP-PRO-GFP cells, GFP/RFP ratio fluorescence, overnight; percent of plate control window, DMSO zero; 360,000 compounds, 0.061% hits; P50281;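 active means GFP/RFP ratio change of at least 30% with cell ATP level not reduced by more than half and red fluorescence within 50% of control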
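Compound: 20 µM single dose, 1% DMSO / System: HT1080 RFP-PRO-GFP cells / Controls: DMSO and RFP-L50D-GFP cell wells / Read-out basis: GFP/RFP fluorescence ratio / Schedule: overnight compound exposure at 37 °C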
KLK7 act conf: proKLK7 activation, confirmation. activation, % at 7 µM. shares compounds with KLK7 zymogen act. AID 686949. 3,200 compounds, 68% hits. purified proKLK7, EDANS-DABCYL substrate fluorescence; scaled: vehicle 0, mature enzyme 100;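 active means activation, as change over the incubation, above the mean of all tested compounds plus 3 SD, cut at about 13% in these data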
EDANS-DABCYL int: optically interferes with EDANS-DABCYL signal, flagging KLK7 hits. activation, % at 7 µM. shares compounds with KLK7 zymogen act. EDANS-DABCYL substrate fluorescence interference, no enzyme, 4 h; solvent 0%, active enzyme control 100%. 3,200 compounds, 80% hits;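 active means activation above the all-compound mean plus 3 SD, ignoring values outside control-based bounds, cut at about 4.8% in these data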;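 further: value is the 4 h activation minus the activation read at time zero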
EDANS interf: EDANS fluorescence interference in dose response, no enzyme. shares compounds with KLK7 zymogen act. EDANS-DABCYL peptide fluorescence interference. EC50, µM. 250 compounds, 20% hits. AID 720493;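 active means compounds that raise the fluorescence signal in this interference counterscreen, with EC50 at or below 10 µM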;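 further: intact quenched peptide substrate alone read at 355 nm excitation and 520 nm emission; signal is fluorescence gain from T0 to T4 after four hours at room temperature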
An asterisk follows results filed as active; i = inactive; / = not tested or not shown. An excerpt weighted towards active compounds, which were near 2.2% of everything screened.

SMILES	Neddyl block	DDE Tn7 FP inh	SKN-1 inh	KLK7 zymogen act	Tn6 DDE FP	MT1-MMP act inh	KLK7 act conf	EDANS-DABCYL int	others
O=C(CCSc1nnc(-c2ccncc2)o1)Nc1cccc2ccccc12	i	3.0	-10.5	0.1	-6.5	4.7	/	/
CC(C)c1ccc(/C=C/C(=O)NC(=S)NN2CCOCC2)cc1	i	-8.5	-14.7	0.5	-3.9	-1.3	/	/
CC(=O)c1cccc(NC(=O)c2oc(C)nc2C)c1	i	-6.6	-24.1	0.5	-4.0	-4.4	/	/
COc1cc(OC)c(/C=N/NC(=O)c2ccncc2)c(OC)c1	i	-0.4	7.5	13.8*	9.6	-0.2	7.6	9.1*
CC(=O)c1ccc(-c2cc(C(C)=O)c3n(c2=O)CCC3)cc1	/	4.3	/	44.1*	-8.9	/	61.4*	74.4*
COc1ccc(C(=O)Nc2ccncc2)cc1S(=O)(=O)N1CCOCC1	i	1.1	-5.2	-0.6	-2.5	8.7	/	/
Cc1c(C)c2c(OCC(=O)NCc3ccco3)cc3c(c2oc1=O)CCC(C)(C)O3	i	-4.9	8.8	-1.7	0.5	8.2	/	/
Cc1c(C2(O)CCCCC2)[nH]c2cnccc12	/	7.0	2.8	77.3*	-0.5	4.9	23.8*	13.9*	EDANS interf=>69.5
COc1cc(NC(=O)c2ccco2)c(OC)cc1NC(=O)CCC(=O)Nc1cc(C)ccc1C	/	-2.2	0.5	31.3*	-8.4	1.5	13.7*	-7.4	EDANS interf=i
COc1ccccc1NC(=O)N(C)C[C@H]1OCc2cnnn2CCCC(=O)N([C@H](C)CO)C[C@H]1C	i	-0.2	-13.4	1.1	3.4	-2.0	/	/
CCOC(=O)c1cc2c(=O)n3ccccc3nc2n(CCCOC)c1=NC(C)=O	/	-4.9	-0.8	61.9*	-4.2	4.6	7.0	7.2*
CCOc1cc(C2C(C(=O)N3CCCCC3)=C(C)NC3=C2C(=O)CCC3)cc(Br)c1O (stereo not drawn)	i	-2.7	3.5	14.7*	-3.3	-5.6	8.4	15.4*
O=C(CSc1nnc(Cn2nnc(-c3ccccc3)n2)n1-c1ccccc1)Nc1ccc(F)cc1	i	0.1	-2.9	0.2	-10.2	-1.1	/	/
Cc1cc(C(F)F)n2ncc(C(=O)N3CCc4ccccc4C3)c2n1	i	-1.5	-23.0	1.7	-5.9	-1.4	/	/
COc1ccccc1-c1ccc(/C=C2/C=C(C)OC2=O)o1	/	-3.0	13.3	6.9	4.2	-5.0	/	/
N#Cc1c(CSCC(=O)O)cc(=O)n2c1[nH]c1ccccc12	i	-1.5	1.1	1.4	2.9	1.3	/	/
CCN1CCSc2ccc(C(=O)NCc3cccc(Br)c3)cc21	i	6.4	9.3	5.9	3.8	2.3	/	/
CC(C)CCC(CCNCc1ccccn1)c1ccc2c(c1)OCO2 (stereo not drawn)	i	-8.5	-7.2	0.3	-4.8	/	/	/
Cc1ccc(S(=O)(=O)NC(C(=O)Oc2ccc3c(C(F)(F)F)cc(=O)oc3c2)c2ccccc2)cc1 (stereo not drawn)	/	5.1	4.4	47.8*	0.8	0.0	55.4*	73.0*
Cc1cccc(C)c1NC(=O)COC(=O)c1c2c(nc3ccccc13)/C(=C\c1ccc3c(c1)OCO3)CCC2	i	-8.1	14.6	-3.1	-4.7	-251.9	/	/
CCOc1ccccc1N1CC(C(=O)N2CCOCC2)CC1=O (stereo not drawn)	i	4.3	1.8	-0.6	1.4	2.0	/	/
COc1cc2ccccc2nn1	/	-2.1	8.4	23.4*	6.3	-2.5	32.7*	39.1*
O=C(NC1CCCC1)NS(=O)(=O)c1ccccc1Cl	i	1.5	2.3	-0.1	-3.4	-0.1	/	/
O=C(Nc1nc2ccccc2[nH]1)c1cc2ccccc2o1	i	-3.8	11.2	15.9*	2.0	-5.7	44.1*	44.4*
COC(=O)Cc1c(C)c2ccc(O)c(CNCc3ccc(OC)c(OC)c3)c2oc1=O	/	1.7	17.4	62.8*	-5.3	1.6	76.8*	65.0*	EDANS interf=>69.5
SMILES	Neddyl block	DDE Tn7 FP inh	SKN-1 inh	KLK7 zymogen act	Tn6 DDE FP	MT1-MMP act inh	KLK7 act conf	EDANS-DABCYL int	others
N#Cc1c(NC(=O)COC(=O)c2nccnc2N)sc2c1CCCC2	i	-1.8	9.5	16.8*	4.5	1.9	16.0*	13.5*	EDANS interf=>69.5
CCC(C)C(NS(=O)(=O)c1ccc(C)cc1)C(=O)Oc1ccc2c3c(c(=O)oc2c1)CCC3 (stereo not drawn)	/	-3.5	-1.2	21.0*	3.7	-5.6	43.0*	36.6*	EDANS interf=>69.5
COc1ccc(-c2cc(C(=O)N3CCOCC3)c3cc(C)ccc3n2)cc1	/	5.1	-4.3	64.5*	-1.5	4.1	15.1*	21.4*
N=C1c2c(cc(=O)n3c2[nH]c2ccccc23)CN1CCN1CCOCC1	/	-2.3	9.2	14.9*	-5.9	-12.6	-5.7	-6.0
Cc1nc2ccc(NC(=O)c3ccccc3)cc2c(=O)n1Cc1ccc(F)cc1	i	4.2	13.3	-0.1	3.3	-12.9	/	/
CC(=O)n1nc(-c2ccco2)nc1SCc1ccccc1	i	/	13.1	/	/	4.0	/	/
Cc1ccc(-c2cc(-c3ccc(C)o3)nc(N)c2C#N)cc1	i	3.5	-12.3	-7.8	7.0	-14.0	/	/
Cc1nn(-c2ccccc2)c2nc(-c3ccccc3)cc(C(=O)N3CCOCC3)c12	/	2.2	1.8	-27.6	-3.2	-5.9	/	/
Cc1ccc(S(=O)(=O)/N=C2\C=C(Nc3cccc(C(=O)O)c3)C(=O)c3ccccc32)c(C)c1	i	3.0	26.8	1.0	-2.3	20.7	/	/
Cc1c(C)c2c(OCC(=O)N3CCC[C@H]3C(=O)O)cc3c(c2oc1=O)CCC(C)(C)O3	i	-3.9	10.3	70.8*	1.4	4.1	70.7*	70.4*
Cn1c(C(=O)N2CCc3ccccc3C2)cc2c(=O)n3ccccc3nc21	/	-1.1	8.8	15.8*	-2.4	-4.2	-32.9	-26.3
CCCc1cc(=O)oc2c3c(cc(OCC(=O)N4CCC(C(=O)O)CC4)c12)OC(C)(C)CC3	/	0.7	5.7	64.8*	1.9	4.9	76.6*	76.0*
Cc1ccc(-c2ccc(C(=O)NCc3ccccc3)o2)c2ccccc12	/	-3.6	-2.1	-30.5	-9.5	-2.1	/	/

Source: PubChem BioAssay (several laboratories)
